A short description of series [1]: folding enthalpy; higher = less favourable; fluorescence melt of hairpins on a sequencing array, two-state fit. Particulars: sodium 0.088 M. The procedure, abridged: (§1)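 Cy3 fluorescence of library hairpins on a sequenced MiSeq flow cell, with annealed Cy3 and quencher oligos, was imaged in 50 mM Na-HEPES pH 8.0, 25 mM NaCl in 2.5 °C steps up to 60 °C. Signals were normalised to pre-quench Cy3 and to control variants. Melting temperature and folding enthalpy came from bootstrapped two-state fits, inverse-variance combined over four replicates. Fitted temperatures were raised by 9.35 °C to match UV melts.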

A short description of series [2]: melting temperature; fluorescence melt of hairpins on a sequencing array, two-state fit, raised by 9.35 °C to match UV melts. Particulars: sodium 0.088 M. Summed up:
as §1

As to GCTGATACGAAAGTAAGC (((..(((....)))))), in series [1], the folding enthalpy is -14.4 kcal/mol. Besides, the Tm in series [2] was 33.9 °C.

As to GCTGATCGAAAGATTAGC (((.(((....))).))), the folding enthalpy in series [1] is -47.2 kcal/mol. Besides, in series [2], the Tm is 51.9 °C.

Take GCTGATGGAAACACCAGC ((((.((....)).)))): the folding enthalpy in series [1] was -30.8 kcal/mol. In addition, in series [2], the Tm was found to be 45.9 °C.

In the case of GCTGATGGAAACGTTAGC (((.(.(....).).))), the folding enthalpy in series [1] was -11.2 kcal/mol. Also, in series [2], the Tm was determined as 27.8 °C.

As to GCTGCAGGAAACCGCAAC (.(((.(....).))).), in series [1], the folding enthalpy is -14.6 kcal/mol. Also, in series [2], the Tm was determined as 27.3 °C.

As for GCTGCCCCGAAAGGGAGC (((..(((....)))))), in series [1], the folding enthalpy is -13.3 kcal/mol. Besides, the Tm in series [2] stood at 55.2 °C.

Regarding GCTGCCGAAAGGCCAAGC ((((((....)))..))), the folding enthalpy in series [1] is -15.5 kcal/mol. For the same sequence, in series [2], the Tm was 46.3 °C.

Consider GCTGCCGAAAGGCCCAGC ((((((....)))..))), for which the folding enthalpy in series [1] is -12.2 kcal/mol. Besides, the Tm in series [2] is 35.8 °C.

On to GCTGCCGAAAGGCCTAGC ((((((....)))..))), for which, in series [1], the folding enthalpy was -14.2 kcal/mol. For the same sequence, the Tm in series [2] came to 41 °C.

Regarding GCTGCCGAAAGGCTAGC ((((((....))).))), the folding enthalpy in series [1] is -16.7 kcal/mol. The Tm in series [2] stood at 59.6 °C.

As to GCTGCCGAAAGGCTTAGC ((((((....)))..))), the folding enthalpy in series [1] was -16.1 kcal/mol. Besides, the Tm in series [2] was found to be 45.2 °C.

As for GCTGCGCCGAAAGGCAGC (((..(((....)))))), the folding enthalpy in series [1] was -11.5 kcal/mol. In addition, the Tm in series [2] came out at 61.1 °C.

Take GCTGCGCGAAAGCAGAGC (((..((....))..))): in series [1], the folding enthalpy was -16.1 kcal/mol. Besides, the Tm in series [2] is 47.7 °C.

Regarding GCTGCGCGAAAGCCCCGC ((.(.((....)).).)), in series [1], the folding enthalpy was -9.96 kcal/mol. The Tm in series [2] came out at 31.8 °C.

As to GCTGCGCGAAAGCGGCGC ((..(((....)))..)), the folding enthalpy in series [1] is -15.5 kcal/mol. Besides, the Tm in series [2] was 63.7 °C.

As for GCTGCGCGAAAGCGGGGC ((..(((....)))..)), the folding enthalpy in series [1] is -26.9 kcal/mol. In addition, the Tm in series [2] was 63.1 °C.

As to GCTGCGCGAAAGCGTCGC ((..(((....)))..)), the folding enthalpy in series [1] was -15.2 kcal/mol. For the same sequence, in series [2], the Tm came out at 51.4 °C.

As for GCTGCGCGAAAGCTAAGC (((..((....))..))), the folding enthalpy in series [1] is -23.4 kcal/mol. For the same sequence, the Tm in series [2] amounted to 44 °C.

GCTGCGCGAAAGCTCCGC ((.(.((....)).).)): in series [1], the folding enthalpy was -12.3 kcal/mol. Further, the Tm in series [2] worked out at 38.5 °C.

In the case of GCTGCGGGAAACCGCAAC (.(((((....))))).), the folding enthalpy in series [1] is -11.4 kcal/mol. Further, the Tm in series [2] was determined as 45.9 °C.

Consider GCTGCGGGAAACCGTGGC ((..(((....)))..)), for which, in series [1], the folding enthalpy was -35.3 kcal/mol. For the same sequence, the Tm in series [2] was 52.6 °C.

With GCTGCTCCGAAAGGAAGC (((..(((....)))))), the folding enthalpy in series [1] was -14.1 kcal/mol. Further, the Tm in series [2] turned out to be 47 °C.

For GCTGCTCGAAAGAGAGC (((.(((....)))))), the folding enthalpy in series [1] was -20.5 kcal/mol. Moreover, the Tm in series [2] is 48 °C.

Take GCTGCTGGAAACAGCGGC ((.((((....)))).)): the folding enthalpy in series [1] is -45.2 kcal/mol. The Tm in series [2] was determined as 65.8 °C.

Consider GCTGCTGGAAACAGTAGC (((.(((....))).))), for which, in series [1], the folding enthalpy is -43.1 kcal/mol. Moreover, the Tm in series [2] was determined as 54.3 °C.

As for GCTGGACGAAAGTCGAGC (((.(((....))).))), the folding enthalpy in series [1] is -44.2 kcal/mol. In addition, the Tm in series [2] worked out at 56.2 °C.

In the case of GCTGGAGAAATCCAGC ((((((....)))))), the folding enthalpy in series [1] is -35.9 kcal/mol. The Tm in series [2] worked out at 62.9 °C.

In the case of GCTGGAGGAAACTCTAGC (((.(((....))).))), the folding enthalpy in series [1] is -40.4 kcal/mol. Moreover, the Tm in series [2] turned out to be 48.4 °C.

Regarding GCTGGAGGAAACTTCGGC ((.(.((....)).).)), the folding enthalpy in series [1] is -29.6 kcal/mol. The Tm in series [2] was 37.2 °C.

On to GCTGGCGAAAGCCCCAGC ((((((....)))..))), for which the folding enthalpy in series [1] is -14.8 kcal/mol. In addition, in series [2], the Tm was 43.5 °C.

As for GCTGGCGAAAGCCCGAGC ((((((....)))..))), the folding enthalpy in series [1] is -14.3 kcal/mol. Further, in series [2], the Tm came to 45.4 °C.

In the case of GCTGGCGAAAGCCGGAGC ((((((....)))..))), the folding enthalpy in series [1] is -11.4 kcal/mol. In series [2], the Tm came to 56.4 °C.

For the sequence GCTGGCGGAAACGTCGGC ((.(.((....)).).)), the folding enthalpy in series [1] was -38.7 kcal/mol. Further, in series [2], the Tm was 53.1 °C.

Turning to GCTGGGCGAAAGCAAAGC (((..((....))..))), the folding enthalpy in series [1] was -20.9 kcal/mol. In addition, the Tm in series [2] was found to be 54.1 °C.

Regarding GCTGGGCGAAAGCCAGC (((.(((....)))))), the folding enthalpy in series [1] was -22.4 kcal/mol. Moreover, in series [2], the Tm was determined as 68.5 °C.

As to GCTGGGCGAAAGCCTCGC ((..(((....)))..)), the folding enthalpy in series [1] is -14.9 kcal/mol. Also, in series [2], the Tm turned out to be 44.6 °C.

GCTGGGCGAAAGCGCTGC ((.(.((....)).).)): the folding enthalpy in series [1] is -31.7 kcal/mol. In addition, the Tm in series [2] was 60 °C.

For the origin of these results see the array DNA melting data of Ke et al. (doi:10.1101/2024.01.08.574731).
